In brackets after ≈: the same amount, converted by molar mass.
Assays:
Fusarium oxysporum [1] = test: Fungicidal activity against Fusarium oxysporum assessed as mycelium growth inhibition at 50 ug/mL by mycelium growth rate method; assay type: functional; details: read-out: GI
Method in brief: (§1)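 In vitro mycelium growth rate method, with fenpiclonil as control. Compounds were tested at 50, 20 and 10 μg mL-1. Mycelial diameters were measured once the mycelia had grown completely. Inhibition (%) = (D1 − D2)/D1 × 100, where D1 is the mean mycelial diameter in the blank and D2 is the mean diameter with compound.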

Alternaria solani [2] = test: Fungicidal activity against Alternaria solani assessed as mycelium growth inhibition at 50 ug/mL by mycelium growth rate method; assay type: functional; details: read-out: GI; method in brief: as §1
Fusarium oxysporum [3] = test: Fungicidal activity against Fusarium oxysporum assessed as mycelium growth inhibition by mycelium growth rate method; assay type: functional, organism-based
Method in brief: (§2)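 EC50 was calculated by the […] from in vitro growth-rate inhibition ratios. Inhibition (%) = (D1 − D2)/D1 × 100, taken from mean mycelial diameters of the blank (D1) and the treated plates (D2) once mycelia had grown completely. Fenpiclonil served as control.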

[4] = tested on: Botryosphaeria berengeriana; test: Fungicidal activity against Botryosphaeria berengeriana assessed as mycelium growth inhibition at 50 ug/mL by mycelium growth rate method; assay type: functional; details: read-out: GI; method in brief: as §1
Mycosphaerella arachidis [5] = test: Fungicidal activity against Mycosphaerella arachidis assessed as mycelium growth inhibition at 50 ug/mL by mycelium growth rate method; assay type: functional; details: read-out: GI; method in brief: as §1
Fusarium graminearum [6] = test: Fungicidal activity against Fusarium graminearum assessed as mycelium growth inhibition at 50 ug/mL by mycelium growth rate method; assay type: functional; details: read-out: GI; method in brief: as §1
[7] = tested on: Botryosphaeria berengeriana; test: Fungicidal activity against Botryosphaeria berengeriana assessed as mycelium growth inhibition at 20 ug/mL by mycelium growth rate method; assay type: functional; details: read-out: GI; method in brief: as §1
Mycosphaerella arachidis [8] = test: Fungicidal activity against Mycosphaerella arachidis assessed as mycelium growth inhibition at 10 ug/mL by mycelium growth rate method; assay type: functional; details: read-out: GI; method in brief: as §1
Alternaria solani [9] = test: Fungicidal activity against Alternaria solani assessed as mycelium growth inhibition at 20 ug/mL by mycelium growth rate method; assay type: functional; details: read-out: GI; method in brief: as §1
Mycosphaerella arachidis [10] = test: Fungicidal activity against Mycosphaerella arachidis assessed as mycelium growth inhibition at 20 ug/mL by mycelium growth rate method; assay type: functional; details: read-out: GI; method in brief: as §1
Fusarium oxysporum [11] = test: Fungicidal activity against Fusarium oxysporum assessed as mycelium growth inhibition at 10 ug/mL by mycelium growth rate method; assay type: functional; details: read-out: GI; method in brief: as §1
Fusarium oxysporum [12] = test: Fungicidal activity against Fusarium oxysporum assessed as mycelium growth inhibition at 20 ug/mL by mycelium growth rate method; assay type: functional; details: read-out: GI; method in brief: as §1
Fusarium graminearum [13] = test: Fungicidal activity against Fusarium graminearum assessed as mycelium growth inhibition at 20 ug/mL by mycelium growth rate method; assay type: functional; details: read-out: GI; method in brief: as §1
Alternaria solani [14] = test: Fungicidal activity against Alternaria solani assessed as mycelium growth inhibition at 10 ug/mL by mycelium growth rate method; assay type: functional; details: read-out: GI; method in brief: as §1
Fusarium graminearum [15] = test: Fungicidal activity against Fusarium graminearum assessed as mycelium growth inhibition at 10 ug/mL by mycelium growth rate method; assay type: functional; details: read-out: GI; method in brief: as §1
[16] = tested on: Botryosphaeria berengeriana; test: Fungicidal activity against Botryosphaeria berengeriana assessed as mycelium growth inhibition at 10 ug/mL by mycelium growth rate method; assay type: functional; details: read-out: GI; method in brief: as §1
Mycosphaerella arachidis [17] = test: Fungicidal activity against Mycosphaerella arachidis assessed as mycelium growth inhibition by mycelium growth rate method; assay type: functional, organism-based; method in brief: as §2
Fusarium graminearum [18] = test: Fungicidal activity against Fusarium graminearum assessed as mycelium growth inhibition by mycelium growth rate method; assay type: functional, organism-based; method in brief: as §2
[19] = tested on: Botryosphaeria berengeriana; test: Fungicidal activity against Botryosphaeria berengeriana assessed as mycelium growth inhibition by mycelium growth rate method; assay type: functional, organism-based; method in brief: as §2
Alternaria solani [20] = test: Fungicidal activity against Alternaria solani assessed as mycelium growth inhibition by mycelium growth rate method; assay type: functional, organism-based; method in brief: as §2

Row | Compound | inhibition of growth at 50 µg/mL (Fusarium oxysporum [1]) [%] | inhibition of growth at 50 µg/mL (Alternaria solani [2]) [%] | EC50 (Fusarium oxysporum [3]) [µg/mL] | inhibition of growth at 50 µg/mL [4] [%] | inhibition of growth at 50 µg/mL (Mycosphaerella arachidis [5]) [%] | inhibition of growth at 50 µg/mL (Fusarium graminearum [6]) [%] | inhibition of growth at 20 µg/mL [7] [%] | inhibition of growth at 10 µg/mL (Mycosphaerella arachidis [8]) [%] | inhibition of growth at 20 µg/mL (Alternaria solani [9]) [%] | inhibition of growth at 20 µg/mL (Mycosphaerella arachidis [10]) [%] | inhibition of growth at 10 µg/mL (Fusarium oxysporum [11]) [%] | inhibition of growth at 20 µg/mL (Fusarium oxysporum [12]) [%] | inhibition of growth at 20 µg/mL (Fusarium graminearum [13]) [%] | inhibition of growth at 10 µg/mL (Alternaria solani [14]) [%] | inhibition of growth at 10 µg/mL (Fusarium graminearum [15]) [%] | inhibition of growth at 10 µg/mL [16] [%] | EC50 (Mycosphaerella arachidis [17]) [µg/mL] | EC50 (Fusarium graminearum [18]) [µg/mL] | EC50 [19] [µg/mL] | EC50 (Alternaria solani [20]) [µg/mL]
1 | N#Cc1c[nH]cc1-c1cccc(Cl)c1Cl [FENPICLONIL] | 18 | 100 | > 50 | 100 | 100 | 100 | – | – | – | – | – | – | – | – | – | – | – | – | – | –
2 | O=[N+]([O-])c1cc(Cl)ccc1-c1ccsc1[N+](=O)[O-] | 17 | 9 | – | 25 | 0 | 0 | 10 | 0 | 0 | 0 | 0 | 0 | 0 | 0 | 0 | 0 | – | – | – | –
3 | O=[N+]([O-])c1c(Cl)c(Cl)cc(Cl)c1-c1ccsc1 | 36 | 49 | > 50 | 90 | 50 | 47 | – | – | – | – | – | – | – | – | – | – | > 50 | > 50 | 36.7 (≈ 119 µM) | > 50
4 | O=[N+]([O-])c1cc(-c2cc(F)ccc2[N+](=O)[O-])cs1 | 28 | 35 | – | 27 | 33 | 16 | 8 | 0 | 16 | 22 | 0 | 10 | 0 | 0 | 0 | 0 | – | – | – | –
5 | O=[N+]([O-])c1ccc(F)cc1-c1ccsc1[N+](=O)[O-] | 21 | 29 | – | 10 | 11 | 0 | 0 | 0 | 16 | 0 | 0 | 0 | 0 | 0 | 0 | 0 | – | – | – | –
6 | O=[N+]([O-])c1cc([N+](=O)[O-])c(-c2ccsc2)cc1F | 100 | 68 | 4.42 (≈ 16.5 µM) | 100 | 100 | 100 | – | – | – | – | – | – | – | – | – | – | 7.16 (≈ 26.7 µM) | 27.5 (≈ 103 µM) | 4.41 (≈ 16.4 µM) | 25.2 (≈ 94 µM)
7 | O=[N+]([O-])c1ccccc1-c1ccsc1 | 68 | 75 | – | 88 | 18 | 65 | 68 | 0 | 30 | 0 | 12 | 31 | 43 | 0 | 13 | 20 | – | – | – | –
8 | O=[N+]([O-])c1cc(-c2ccccc2[N+](=O)[O-])cs1 | 0 | 22 | – | 20 | 20 | 25 | 9 | 8 | 16 | 16 | 0 | 0 | 7 | 6 | 1 | 0 | – | – | – | –
9 | O=[N+]([O-])c1cc(F)c(Cl)cc1-c1ccsc1 | 87 | 60 | – | 80 | 25 | 47 | 74 | 0 | 35 | 18 | 18 | 43 | 30 | 0 | 0 | 64 | – | – | – | –

— ChEMBL document CHEMBL3045952, “Design, synthesis, and fungicidal activity of novel analogues of pyrrolnitrin” (J Agric Food Chem, 2009)
